Compound activity from PubChem BioAssay.
Insulin prom up: MIN6 insulin promoter up-regulation; z-score at 5 µM; MIN6 insulin promoter-GFP reporter, high-content imaging; hits give high values; 0.3% of 190,000 active;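 active = z-score above 3 at 5 µM with at least 500 cells counted in the well; inconclusive = wells under 500 cells, flagged as cytotoxic or low count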
RBBP9 inh: human RBBP9 hydrolase inhibition; 0.2% of 220,000 active; recombinant RBBP9, FP-Rh probe fluorescence polarization; inhibition, % at 7.94 µM; O75884;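 active = inhibition above the campaign mean of all tested compounds plus 3 SD, cut at about 14% in these data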
Target sequence (O75884 whole entry, looked up): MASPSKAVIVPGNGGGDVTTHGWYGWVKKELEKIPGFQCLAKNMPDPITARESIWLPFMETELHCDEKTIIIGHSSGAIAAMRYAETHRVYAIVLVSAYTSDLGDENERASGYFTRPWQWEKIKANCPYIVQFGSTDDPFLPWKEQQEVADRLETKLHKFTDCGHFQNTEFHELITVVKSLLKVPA
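Test system – recombinant human RBBP9 · Input – RBBP9 2.5 µM in dispensing solution, pre-mixing · Medium – Tris buffer pH 8.0, NaCl, Pluronic · Schedule – preincubation 30 min plus labeling 45 min at 25 °C · Measured by – fluorescence polarization · Measure – % inhibition · Controls – DMSO and no-protein wells · Replicates – one well per compound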
INS promoter inh: TRM-6 insulin promoter activity inhibition; TRM-6 cells (human fetal islet line), insulin promoter-eGFP reporter, imaging; reporter expression induced with tamoxifen; inhibition, % at 2 µM; 0.9% of 130,000 active; AID 1273;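 active = inhibition above the mean plus 3 SD, with well images judged a real hit on visual review, cut at about 60% in these data, passing the limit was not always enough; inconclusive = inhibition over the cutoff but images rejected on review; inactive = inhibition not above the cutoff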
MDM2 E3 inh: Mdm2 E3 ligase (human) inhibition. Q00987. cell-based MDM2 ubiquitination luciferase reporter, 2 h; 0 = plate control, 100 = twice control, blank-subtracted. signal enhancement, % at 5 µM. 0.11% of 210,000 active. AID 1230;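 active = signal enhancement of 30% or more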;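 also: luminescence tracks abundance of the self-degrading MDM2-luciferase fusion protein; higher signal means inhibition of MDM2 E3 ligase activity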
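Assay system: stable mammalian line carrying autodegrading MDM2–luciferase fusion reporter; amount: 2000 cells seeded into each well; buffer or medium: DMEM; benchmarks: plate control and blank wells; signal: luciferase luminescence; timing: 2 h compound exposure at 37 °C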
Wee1 degr inh: human Wee1 degradation inhibition, primary screen. HeLa Luc-Wee1K328M stability, luciferase luminescence; 100% = proteasome inhibitor MG132 effect. reporter increase, % at 5 µM. 1.2% of 220,000 active;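 active = activation above the mean of all tested compounds plus 3 SD, set per screening run, cut at about 8.8% in these data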;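 also: cells exposed to compound for 20 h before luminescence read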
Hsp70 act: Hsp70 transcriptional activation, primary screen. HeLa Hsp70 promoter luciferase reporter, luminescence; scaled: vehicle 0, proteasome-inhibitor control 100%. activation, % at 10 µM. 0.04% of 200,000 active;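 active = activation above the mean across all tested compounds plus 3 SD, cutoff set per campaign, cut at about 5.5% in these data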
Hits are given with their value; n = inactive; u = inconclusive; x = not tested or not shown. An excerpt weighted towards active compounds, which were near 2.2% of everything screened.

SMILES	Insulin prom up	RBBP9 inh	INS promoter inh	MDM2 E3 inh	Wee1 degr inh	Hsp70 act
C=CCNc1nc(SCC=C)nc2ccsc12	n	n	83.3	n	n	n
COc1ccc(OC)c2[nH]c(=O)c(CCNC(=O)c3ccc(S(=O)(=O)N(C)C)cc3)cc12	n	n	91	n	n	n
CN(C)/C=C(/C(=O)c1ccc(Cl)cc1Cl)S(=O)(=O)c1ccccc1	n	n	x	n	9.6	n
Cn1c(COc2cccc3ccccc23)nnc1SCC(=O)OC1CCCCC1	n	n	x	x	9.5	x
CON(C)c1nc(OCCNC(=O)OCc2ccc(Cl)cc2Cl)nc(N(C)C)n1	n	n	n	n	n	n
CCOCCCNc1nc2ccccc2[nH]1	x	n	n	n	10.3	n
O=C(O)c1cn(-c2ccccc2)c(=O)c2ccccc12	x	n	70.0	n	n	n
CCOC(=O)c1c(NC(=O)CN2C(=O)CN(C)C2=O)sc(C)c1C	n	n	n	n	n	n
COCCSc1nnc(NC(=O)CSc2ccccc2)s1	n	n	x	n	n	n
CCOc1ccc(NC(=O)c2ccccn2)cc1	n	n	n	n	n	n
CN1CCN(C(=S)Nc2cc([N+](=O)[O-])ccc2Cl)CC1	n	n	n	31	n	n
COc1ccc(NC(=S)NCCCN2CCOCC2)cc1	n	n	x	n	n	x
Cc1ccc(-n2c(C)nc3oc4ccccc4c(=O)c3c2=O)cc1	3.88	n	n	n	n	n
CC(=Nc1ccc(C)cc1C)c1sc2ccccc2c1O	4	n	x	n	n	n
O=C1C2C3C=CC(C2C(=O)N1c1ccccc1O)C1C2C(=O)N(c4ccccc4O)C(=O)C2C31 (stereo not given)	n	n	n	n	8.8	n
CN(CCCN1CCCCC1)C(=O)CCc1nnc(C2CCCCC2)o1	n	n	x	n	n	n
CN(C(=O)Nc1ccc(Cl)cc1Cl)C1CCCC1	n	n	x	n	n	n
Cc1nn(-c2ccccc2)c(Cl)c1/C=N/NS(=O)(=O)c1ccc(Br)cc1	n	n	69	n	n	n
CCOc1ccc(NC(=O)CN2CCN(CC(=O)Nc3cc(OC)cc(OC)c3)CC2)cc1	n	n	n	n	13	n
CC(=O)N1N=C(c2cccs2)CC1c1ccc(C)o1 (stereo not given)	n	n	81.8	n	n	n
c1ccc(CSc2ncccn2)cc1	n	n	n	n	n	n
O=C(CSCc1ccccc1)N1CCN(c2ccc(F)cc2)CC1	n	n	n	n	n	n
Cn1c(=O)c(Oc2ccc(F)cc2)c(O)c2ccccc21	n	n	64.3	n	n	n
NC(=O)c1cccc(CC(=O)c2ccccc2)c1	n	n	x	n	n	x
CCCCC1(C)NC(=S)N2N1C(=S)NC2(C)CCCC (stereo not given)	n	n	x	n	n	x
SMILES	Insulin prom up	RBBP9 inh	INS promoter inh	MDM2 E3 inh	Wee1 degr inh	Hsp70 act
COc1ccc(N2CCN(C(=O)c3ccc(NS(=O)(=O)c4cccs4)cc3)CC2)cc1	n	n	x	n	9.0	n
Cc1ccc(CNS(=O)(=O)c2ccc3c(c2)n(C)c(=O)c(=O)n3C)cc1	n	n	n	n	10	n
O=C(/C=C/c1ccccc1)N/C(=C/c1ccccc1)C(=O)NCCCO	n	n	n	n	n	n
O=C(OCc1nnc(-c2ccccc2)o1)C12CC3CC(CC(Br)(C3)C1)C2	n	n	n	n	9.6	n
COc1ccc(-c2nc(C#N)c(N3CCOCC3)o2)cc1OC	n	n	n	n	n	n
CC(C)OC(=O)Nc1ccc2c(c1)N(C(=O)N1CCN(C)CC1)c1ccccc1CC2	n	n	x	n	11	x
CCCOc1ccc(S(=O)(=O)NCc2ccc(OC)cc2)cc1	n	n	x	n	22	n
O=C1CC(NCc2ccc3c(c2)OCO3)C(=O)N1Cc1ccc2c(c1)OCO2 (stereo not given)	n	n	n	n	n	n
Brc1ccc(-c2cn3ccccc3n2)s1	n	n	85.7	n	n	n
COc1cc([N+](=O)[O-])ccc1-c1ccc(/C=N/NC(N)=O)o1	3.3	n	x	x	n	x
CCOC(=O)C1CCN(CC(=O)c2c(C)[nH]c3cc(C)ccc23)CC1	n	n	n	n	10	n
